As a reminder, the IC50 is the concentration that gives 50% inhibition. A lower IC50 goes with greater potency in that assay.

These results are taken from ChEMBL document CHEMBL4000150, “Synthesis and antitumor activity evaluation of PI3K inhibitors containing 3-substituted quinazolin-4(3H)-one moiety” (Bioorg Med Chem, 2015).

The structures appear in SMILES notation.

Data set [1] has as its system HCT-116. In words: Antiproliferative activity against human HCT116 cells harboring PI3CA H1047R mutant after 72 hrs by MTT assay. The data set is classed as functional, cell-based. Particulars: HCT-116, 72 h. The gist of the method: (§1)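 Cells were grown as monolayers in DMEM + 10% FBS at 37 °C, 5% CO2, and seeded at 3000-5000/well, 24 h before dosing. They were exposed 72 h to final 10.0, 5.0, 1.0 and 0.5 μM. MTT (5 mg/mL in PBS) was then added for 4 h at 37 °C, formazan dissolved in DMSO and read at 570 nm. Three experiments in triplicate; IC50 derived from inhibition ratios.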
(In general: Tetrazolium dyes change colour on reduction, which living cells bring about.)

The test system of data set [2] is MCF7. Description: Antiproliferative activity against human MCF7 cells harboring PI3CA E545K mutant after 72 hrs by MTT assay. Particulars: MCF7, 72 h. The data set is classed as functional, cell-based. In short, it runs like this:
as §1

Data set [3] concerns the target PI3-kinase p110-alpha/p85-alpha (Homo sapiens, UniProt P42336). Description: Inhibition of P110alpha/p85alpha (unknown origin) using L-alpha-phosphatidylinositol as substrate after 40 mins by ATP depletion assay. The data set is classed as protein-complex assay.
For data set [4], the target named is PI3K p110 beta/p85 alpha (Homo sapiens, UniProt P42338). In words: Inhibition of P110beta/p85alpha (unknown origin) using L-alpha-phosphatidylinositol as substrate after 40 mins by ATP depletion assay. The data set is classed as protein-complex assay.
In data set [5] the target is PI3-kinase subunit gamma/Phosphoinositide 3-kinase regulatory subunit 5 (Homo sapiens, UniProt P48736). Description: Inhibition of P110gamma/PIK3R5 (unknown origin) using L-alpha-phosphatidylinositol as substrate after 40 mins by ATP depletion assay. The data set is classed as protein-complex assay.
Data set [6] has as its target PI3-kinase p110-delta/p85-alpha (Homo sapiens, UniProt O00329). In words: Inhibition of P110delta/p85alpha (unknown origin) using L-alpha-phosphatidylinositol as substrate after 40 mins by ATP depletion assay. The data set is classed as protein-complex assay.
Data set [7] concerns the target Serine/threonine-protein kinase mTOR (Homo sapiens, UniProt P42345). In words: Inhibition of mTOR (unknown origin) using L-alpha-phosphatidylinositol as substrate after 40 mins by ATP depletion assay.
The target in data set [8] is PI3-kinase p110-alpha/p85-alpha (Homo sapiens) (UniProt P27986+P42336). In words: Ratio of BEZ235 IC50 to compound IC50 for P110alpha/p85alpha (unknown origin) using L-alpha-phosphatidylinositol as substrate after 40 mins by ATP depletion assay. The data set is classed as protein-complex assay.
Data set [9] has as its system CCRF S-180. Description: Anticancer activity against mouse S180 cells homografted in mouse assessed as tumor growth inhibition at 20 mg/kg, po qd for 8 days measured on day 9 post dose relative to vehicle-treated control. The data set is classed as functional. To be noted: CCRF S-180, po, read-out: TGI. In short, it runs like this: (§2)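 3×10^6 S-180 cells injected s.c. into mouse flank (mice 19.5 ± 1.8 g); randomized, 8 per group. Dosing began next day, oral once daily for 8 days in DMSO:PEG400:5% glucose injection (1:7:2, v/v/v); vehicle group got equal solvent volume. Mice sacrificed Day 9, tumors weighed, and tumor-weight inhibitory ratio calculated versus solvent group.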

The test system of data set [10] is CCRF S-180. In words: Anticancer activity against mouse S180 cells homografted in mouse assessed as tumor growth inhibition at 40 mg/kg, po qd for 8 days measured on day 9 post dose relative to vehicle-treated control. The data set is classed as functional. Particulars: CCRF S-180, po, read-out: TGI. In short, it runs like this: as §2
For data set [11], the system named is Mus musculus. Description: Toxicity in mouse S180 cells homografted mouse assessed as reduction of body weight at 20 to 40 mg/kg, po qd for 8 days. The data set is classed as organism-based. Particulars: in vivo, 192 h. The gist of the method: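 S-180 sarcoma-bearing mice (3×10^6 cells s.c., flank; 8 per group) given oral doses once daily for 8 days in DMSO:PEG400:5% glucose injection (1:7:2, v/v/v), starting the day after implantation; solvent-only group as control. Body weight recorded daily through sacrifice on Day 9.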

Sequence of PI3-kinase p110-alpha/p85-alpha (P27986 whole entry): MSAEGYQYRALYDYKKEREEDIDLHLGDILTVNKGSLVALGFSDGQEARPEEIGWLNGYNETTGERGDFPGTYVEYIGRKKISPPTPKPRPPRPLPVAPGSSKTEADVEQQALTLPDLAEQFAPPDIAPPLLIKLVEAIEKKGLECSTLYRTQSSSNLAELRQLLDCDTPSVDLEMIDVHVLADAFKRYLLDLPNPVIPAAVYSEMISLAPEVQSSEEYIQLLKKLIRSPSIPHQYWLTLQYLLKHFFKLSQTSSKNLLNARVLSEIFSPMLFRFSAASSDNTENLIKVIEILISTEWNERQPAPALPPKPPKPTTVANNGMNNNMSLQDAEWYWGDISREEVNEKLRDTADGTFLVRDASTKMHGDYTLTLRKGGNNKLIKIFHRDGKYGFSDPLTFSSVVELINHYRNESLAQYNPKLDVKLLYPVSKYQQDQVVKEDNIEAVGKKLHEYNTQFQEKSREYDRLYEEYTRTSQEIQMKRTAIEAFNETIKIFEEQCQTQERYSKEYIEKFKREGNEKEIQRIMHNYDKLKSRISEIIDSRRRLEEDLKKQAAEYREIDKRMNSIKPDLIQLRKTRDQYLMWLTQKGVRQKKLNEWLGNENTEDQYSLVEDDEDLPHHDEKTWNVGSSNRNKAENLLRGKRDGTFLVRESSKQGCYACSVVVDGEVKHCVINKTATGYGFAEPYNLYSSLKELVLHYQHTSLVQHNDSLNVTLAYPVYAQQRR
Sequence of PI3-kinase p110-alpha/p85-alpha (P42336 whole entry): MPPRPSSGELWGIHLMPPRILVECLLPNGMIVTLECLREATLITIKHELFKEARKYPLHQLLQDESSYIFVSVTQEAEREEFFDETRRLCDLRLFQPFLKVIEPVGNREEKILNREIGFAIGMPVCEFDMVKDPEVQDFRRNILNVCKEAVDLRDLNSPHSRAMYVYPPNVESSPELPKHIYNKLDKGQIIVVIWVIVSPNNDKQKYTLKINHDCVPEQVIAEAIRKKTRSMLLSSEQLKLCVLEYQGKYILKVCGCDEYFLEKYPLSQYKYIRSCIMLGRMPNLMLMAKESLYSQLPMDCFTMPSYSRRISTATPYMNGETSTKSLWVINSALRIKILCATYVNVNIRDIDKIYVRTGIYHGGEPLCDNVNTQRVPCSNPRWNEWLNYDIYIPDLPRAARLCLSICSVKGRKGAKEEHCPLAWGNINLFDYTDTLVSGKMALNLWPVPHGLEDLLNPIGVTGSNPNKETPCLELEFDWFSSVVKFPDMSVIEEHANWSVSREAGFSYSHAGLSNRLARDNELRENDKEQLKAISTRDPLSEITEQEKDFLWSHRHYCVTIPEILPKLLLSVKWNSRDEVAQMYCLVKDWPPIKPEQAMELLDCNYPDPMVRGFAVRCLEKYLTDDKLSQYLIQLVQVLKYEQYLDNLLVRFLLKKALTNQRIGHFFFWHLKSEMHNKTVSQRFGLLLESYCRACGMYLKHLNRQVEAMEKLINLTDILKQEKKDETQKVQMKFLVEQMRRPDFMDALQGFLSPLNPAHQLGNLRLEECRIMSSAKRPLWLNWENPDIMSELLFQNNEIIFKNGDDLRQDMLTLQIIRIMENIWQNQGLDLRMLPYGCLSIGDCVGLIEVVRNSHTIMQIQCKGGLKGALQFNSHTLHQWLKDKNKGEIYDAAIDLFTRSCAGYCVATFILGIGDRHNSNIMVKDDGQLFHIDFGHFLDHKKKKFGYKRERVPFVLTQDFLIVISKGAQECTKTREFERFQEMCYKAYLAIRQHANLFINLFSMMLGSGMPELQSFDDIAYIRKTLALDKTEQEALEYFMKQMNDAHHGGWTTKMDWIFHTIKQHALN
Sequence of PI3-kinase p110-delta/p85-alpha (P27986 whole entry): as the sequence (P27986 whole entry) above
Sequence of PI3-kinase p110-delta/p85-alpha (O00329 whole entry): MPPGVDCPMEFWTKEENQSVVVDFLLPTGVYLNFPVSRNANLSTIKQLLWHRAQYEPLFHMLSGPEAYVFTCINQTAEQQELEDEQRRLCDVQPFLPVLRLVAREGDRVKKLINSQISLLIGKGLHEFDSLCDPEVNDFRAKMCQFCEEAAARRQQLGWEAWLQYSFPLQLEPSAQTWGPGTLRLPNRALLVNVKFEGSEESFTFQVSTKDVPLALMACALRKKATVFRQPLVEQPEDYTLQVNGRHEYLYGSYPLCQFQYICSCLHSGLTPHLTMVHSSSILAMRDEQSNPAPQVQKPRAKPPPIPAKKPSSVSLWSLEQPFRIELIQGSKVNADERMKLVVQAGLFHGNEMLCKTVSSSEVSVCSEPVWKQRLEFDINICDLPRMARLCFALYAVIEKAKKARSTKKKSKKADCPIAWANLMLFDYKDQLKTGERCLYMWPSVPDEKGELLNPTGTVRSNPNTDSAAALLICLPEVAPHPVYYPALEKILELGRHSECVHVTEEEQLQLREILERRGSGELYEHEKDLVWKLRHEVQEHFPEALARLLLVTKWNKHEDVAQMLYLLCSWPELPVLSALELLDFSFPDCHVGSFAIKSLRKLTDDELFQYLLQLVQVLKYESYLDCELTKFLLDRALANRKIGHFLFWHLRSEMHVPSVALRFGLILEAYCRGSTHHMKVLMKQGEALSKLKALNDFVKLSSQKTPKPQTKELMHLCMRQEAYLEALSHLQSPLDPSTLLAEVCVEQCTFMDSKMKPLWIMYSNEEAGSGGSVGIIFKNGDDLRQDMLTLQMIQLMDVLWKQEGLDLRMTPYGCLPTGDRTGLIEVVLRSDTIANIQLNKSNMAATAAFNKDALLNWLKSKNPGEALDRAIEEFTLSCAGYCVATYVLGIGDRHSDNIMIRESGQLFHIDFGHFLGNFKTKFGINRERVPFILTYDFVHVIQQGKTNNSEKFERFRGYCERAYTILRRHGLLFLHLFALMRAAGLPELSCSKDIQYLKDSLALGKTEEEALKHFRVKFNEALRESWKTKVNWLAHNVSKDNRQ
Sequence of PI3K p110 beta/p85 alpha (P27986 whole entry): as the sequence (P27986 whole entry) above
Sequence of PI3K p110 beta/p85 alpha (P42338 whole entry): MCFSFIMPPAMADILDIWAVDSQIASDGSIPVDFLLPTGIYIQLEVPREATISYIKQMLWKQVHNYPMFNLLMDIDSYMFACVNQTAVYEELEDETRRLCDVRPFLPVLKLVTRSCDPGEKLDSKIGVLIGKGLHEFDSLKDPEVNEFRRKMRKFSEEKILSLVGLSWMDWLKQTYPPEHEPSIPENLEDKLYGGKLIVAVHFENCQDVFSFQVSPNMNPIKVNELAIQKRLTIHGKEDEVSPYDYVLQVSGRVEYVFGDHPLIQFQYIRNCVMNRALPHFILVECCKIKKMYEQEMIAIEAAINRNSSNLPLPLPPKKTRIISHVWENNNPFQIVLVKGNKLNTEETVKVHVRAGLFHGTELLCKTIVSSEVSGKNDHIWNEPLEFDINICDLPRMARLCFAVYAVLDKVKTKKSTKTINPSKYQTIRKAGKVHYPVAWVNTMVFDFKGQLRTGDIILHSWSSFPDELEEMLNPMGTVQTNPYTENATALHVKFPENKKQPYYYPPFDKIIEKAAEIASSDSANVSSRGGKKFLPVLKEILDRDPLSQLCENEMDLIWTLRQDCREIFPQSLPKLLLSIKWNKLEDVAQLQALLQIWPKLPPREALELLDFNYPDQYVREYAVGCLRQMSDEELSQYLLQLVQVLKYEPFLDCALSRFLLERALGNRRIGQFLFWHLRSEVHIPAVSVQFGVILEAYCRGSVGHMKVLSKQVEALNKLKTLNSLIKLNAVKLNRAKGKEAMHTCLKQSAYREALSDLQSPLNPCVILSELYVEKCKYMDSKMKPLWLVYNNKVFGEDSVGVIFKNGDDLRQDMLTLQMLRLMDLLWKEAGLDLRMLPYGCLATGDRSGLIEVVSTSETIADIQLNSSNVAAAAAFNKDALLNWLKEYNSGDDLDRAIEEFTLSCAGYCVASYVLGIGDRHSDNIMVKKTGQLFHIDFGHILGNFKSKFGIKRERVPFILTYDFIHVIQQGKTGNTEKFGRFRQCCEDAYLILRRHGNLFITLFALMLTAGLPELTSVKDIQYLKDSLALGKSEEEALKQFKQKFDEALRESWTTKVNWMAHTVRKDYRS

Take `COc1ncc(-c2ccc3ncn(CCN4CCCC4)c(=O)c3c2)cc1NS(=O)(=O)c1ccc(F)cc1`: the figures for the IC50 in data set [1] and in data set [2] were 2640 nM and 3820 nM, respectively.

Consider `COc1ncc(-c2ccc3ncn(C4CCN(C(=O)C5CCOCC5)CC4)c(=O)c3c2)cc1NS(=O)(=O)c1ccc(F)cc1`, for which the results for the IC50 in data set [1] and in [2] were 960 nM and 2900 nM, respectively.

As to `COc1ncc(-c2ccc3ncn([C@H]4CCNC4)c(=O)c3c2)cc1NS(=O)(=O)c1ccc(F)cc1`, the figures for the IC50 in data set [1] and in data set [2] were 1460 nM and 2770 nM, respectively.

With `COc1ncc(-c2ccc3ncn([C@H]4CCN(CC5CC5)C4)c(=O)c3c2)cc1NS(=O)(=O)c1ccc(F)cc1`, the IC50 in data set [1] is 670 nM; in data set [2], 1030 nM; in [3], 6.7 nM; in data set [4], 24 nM; in [5], 181 nM; in [6], 21 nM. This compound had a 50% inhibitory concentration (IC50) in data set [7] of 114 nM. Further, in [8], the Ratio IC50 came to 10.

Turning to `COc1ncc(-c2ccc3ncn(-c4ccc(CN5CCOCC5)cc4)c(=O)c3c2)cc1NS(=O)(=O)c1ccc(F)cc1`, the IC50 in data set [1] is 1420 nM; in data set [2] it was 3490 nM.

With `COc1ncc(-c2ccc3ncn([C@@H]4CCN(CC5CC5)C4)c(=O)c3c2)cc1NS(=O)(=O)c1ccc(F)cc1`, the IC50 stood at 4880 nM in [1] and 2030 nM in data set [2].

Regarding `COc1ncc(-c2ccc3ncn(Cc4ccccc4)c(=O)c3c2)cc1NS(=O)(=O)c1ccc(F)cc1`, the 50% inhibitory concentration (IC50) in data set [1] stood at 4740 nM; in [2] it was 5900 nM.

As to `COc1ncc(-c2ccc3ncn(-c4ccc(CN5CCN(C)CC5)cc4)c(=O)c3c2)cc1NS(=O)(=O)c1ccc(F)cc1`, the results for the half-maximal inhibitory concentration (IC50) in data set [1] and in data set [2] were 1250 nM and 4600 nM, respectively.

`COc1ncc(-c2ccc3ncn([C@H]4CCN(C(=O)OC(C)(C)C)C4)c(=O)c3c2)cc1NS(=O)(=O)c1ccc(F)cc1`: the IC50 in data set [1] is 660 nM; in data set [2], 2730 nM.

For `COc1ncc(-c2ccc3ncn([C@@H]4CCN(C(C)=O)C4)c(=O)c3c2)cc1NS(=O)(=O)c1ccc(F)cc1`, the IC50 was determined as 4720 nM in data set [1] and 2450 nM in data set [2].

As for `COc1ncc(-c2ccc3ncn([C@H]4CCN(C(=O)C5CC5)C4)c(=O)c3c2)cc1NS(=O)(=O)c1ccc(F)cc1`, the IC50 was 710 nM in data set [1]; 2360 nM in data set [2]; 7.3 nM in [3]; 209 nM in data set [4]; 116 nM in data set [5]; 106 nM in data set [6]. Half-maximal inhibition in [7] (IC50) was put at 208 nM. Further, in data set [8], the Ratio IC50 turned out to be 10. The inhibition in vivo at 20 mg/kg in data set [9] stood at 34.5%. The inhibition in vivo at 40 mg/kg in [10] came out at 58%. Moreover, the Activity result in data set [11] is reported as “Toxic”.

As to `CCN(CC)CCn1cnc2ccc(-c3cnc(OC)c(NS(=O)(=O)c4ccc(F)cc4F)c3)cc2c1=O`, the half-maximal inhibitory concentration (IC50) in data set [1] stood at 1030 nM; in [2], 2590 nM.

Turning to `COc1ncc(-c2ccc3ncn(C4CCN(CC5CC5)CC4)c(=O)c3c2)cc1NS(=O)(=O)c1ccc(F)cc1`, the half-inhibitory concentration (IC50) in [1] came to 1220 nM; in data set [2] it was 2260 nM.

As for `COc1ncc(-c2ccc3ncn(C4CCNCC4)c(=O)c3c2)cc1NS(=O)(=O)c1ccc(F)cc1`, the IC50 amounted to 1150 nM in data set [1] and 1670 nM in data set [2].

As to `COc1ncc(-c2ccc3ncn([C@@H]4CCN(C(=O)C5CC5)C4)c(=O)c3c2)cc1NS(=O)(=O)c1ccc(F)cc1`, the values for the half-maximal inhibitory concentration (IC50) in data set [1] and in [2] were 6090 nM and 2260 nM, respectively.

In the case of `COc1ncc(-c2ccc3ncn(CCN4CCN(C)CC4)c(=O)c3c2)cc1NS(=O)(=O)c1ccc(F)cc1`, the IC50 in [1] turned out to be 1450 nM; in data set [2], 3000 nM.

`Cn1c(=O)n(-c2ccc(C(C)(C)C#N)cc2)c2c3cc(-c4cnc5ccccc5c4)ccc3ncc21` [DACTOLISIB]: the results for the IC50 in [1] and in data set [2] were 560 nM and 1090 nM, respectively.

As for `COc1ncc(-c2ccc3ncn(C4CCN(C(C)=O)CC4)c(=O)c3c2)cc1NS(=O)(=O)c1ccc(F)cc1`, the values for the IC50 in data set [1] and in data set [2] were 1300 nM and 2630 nM, respectively.

Take `CCN(CC)CCn1cnc2ccc(-c3cnc(OC)c(NS(=O)(=O)c4ccc(F)cc4)c3)cc2c1=O`: the half-maximal inhibitory concentration (IC50) in data set [1] amounted to 1200 nM; in data set [2], 2340 nM.

Consider `COc1ncc(-c2ccc3ncn(Cc4ccncc4)c(=O)c3c2)cc1NS(=O)(=O)c1ccc(F)cc1`, for which the results for the IC50 in data set [1] and in data set [2] were 2950 nM and 1840 nM, respectively.

Regarding `COc1ccc(Cn2cnc3ccc(-c4cnc(OC)c(NS(=O)(=O)c5ccc(F)cc5)c4)cc3c2=O)cc1`, the results for the IC50 in data set [1] and in data set [2] were 2800 nM and 3340 nM, respectively.

As to `COc1ncc(-c2ccc3ncn(CCN4CCOCC4)c(=O)c3c2)cc1NS(=O)(=O)c1ccc(Cl)cc1`, the IC50 in [1] stood at 2020 nM; in data set [2], 4140 nM.

For the compound `COc1ncc(-c2ccc3ncn(CCN(C)C)c(=O)c3c2)cc1NS(=O)(=O)c1ccc(F)cc1`, the figures for the half-maximal inhibitory concentration (IC50) in data set [1] and in data set [2] were 2690 nM and 3720 nM, respectively.

Consider `COc1ncc(-c2ccc3ncn(Cc4cccnc4)c(=O)c3c2)cc1NS(=O)(=O)c1ccc(F)cc1`, for which the IC50 was 1290 nM in data set [1] and 1780 nM in [2].

Turning to `COc1ncc(-c2ccc3ncn(CCN4CCOCC4)c(=O)c3c2)cc1NS(=O)(=O)c1ccc(C)cc1`, the IC50 in [1] was 1350 nM; in data set [2], 3480 nM.

As for `COc1ncc(-c2ccc3ncn(CCN4CCOCC4)c(=O)c3c2)cc1NS(=O)(=O)c1ccc(F)cc1`, the half-maximal inhibitory concentration (IC50) came out at 1820 nM in [1] and 3200 nM in data set [2].

Take `COc1ncc(-c2ccc3ncn(C4CCN(C(=O)C5CC5)CC4)c(=O)c3c2)cc1NS(=O)(=O)c1ccc(F)cc1`: the figures for the 50% inhibitory concentration (IC50) in [1] and in data set [2] were 1350 nM and 2730 nM, respectively.

Consider `COc1ncc(-c2ccc3ncn(C4CCN(C(=O)OC(C)(C)C)CC4)c(=O)c3c2)cc1NS(=O)(=O)c1ccc(F)cc1`, for which the concentration for half-maximal inhibition (IC50) was found to be 1530 nM in data set [1] and 4360 nM in data set [2].

For the compound `CCCCn1cnc2ccc(-c3cnc(OC)c(NS(=O)(=O)c4ccc(F)cc4)c3)cc2c1=O`, the concentration for half-maximal inhibition (IC50) is 4060 nM in data set [1] and 3930 nM in data set [2].

In the case of `COc1ncc(-c2ccc3ncn([C@H]4CCN(C(=O)C5CCOCC5)C4)c(=O)c3c2)cc1NS(=O)(=O)c1ccc(F)cc1`, the 50% inhibitory concentration (IC50) in data set [1] amounted to 600 nM; in data set [2] it was 1620 nM.

Turning to `COc1ncc(-c2ccc3ncn(CCN4CCCCC4)c(=O)c3c2)cc1NS(=O)(=O)c1ccc(F)cc1`, the IC50 in [1] is 2750 nM; in data set [2], 2950 nM.

Consider `COc1ncc(-c2ccc3ncn([C@H]4CCN(C(C)=O)C4)c(=O)c3c2)cc1NS(=O)(=O)c1ccc(F)cc1`, for which the results for the 50% inhibitory concentration (IC50) in [1] and in data set [2] were 1250 nM and 2520 nM, respectively.
